These entries were drawn from the full list.
HKDC1 act: increases human hexokinase HKDC1 activity; recombinant HKDC1, G6PDH/diaphorase resazurin fluorescence; active compounds read low; activity change, negative = activation, % at 20 µM; hit rate 0.056% among 340,000; Q2TB90;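 active means activation of 40% or more at 20 µM, a change of -40% or lower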
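System: in-house human HKDC1 enzyme, G6PDH and diaphorase coupling enzymes; Quantity: 5 µg/mL HKDC1 final; Buffer or medium: Tris/MgCl2 buffer, pH 8.0; Dosing: single compound dose of 20 µM, 1% DMSO final; Times: 90 min reaction at room temperature, dark; Detection: coupled resazurin-to-resorufin fluorescence, Ex 525/Em 613 nm.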
An asterisk follows results filed as active.

SMILES	HKDC1 act
Cn1ncnc2c(=O)n(C)c(=O)nc1-2	69
COc1cc2c(cc1OC)-c1c(OC)c(OC)c(OC)c3ccnc(c13)C2=O	50
Cc1cccc(N2C(=O)NC(=O)/C(=C\c3cc(C)n(-c4sc5c(c4C#N)CCCC5)c3C)C2=O)c1C	72
Nc1cnn(-c2ccccc2)c(=O)c1Cl	45
Cc1ccc(OP2(=O)Nc3cc(C)c(C)cc3S2)cc1 (centres undefined)	-41*

High-throughput results (PubChem BioAssay)
